The values that follow come from PMC10556424 (RSC Advances, 2023).

Read-outs that look alike come from different tables or passages of the source. Where only a bound is given, the exact number is not on record here.

Data set [1] in a line: In vitro microsomal stability. The format is in vitro ADME. The conditions noted are these: human liver microsomes, 1 μM. The procedure, abridged:
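Compound (1 μM) with pooled human liver microsomes (0.4 mg mL−1) in 100 mM potassium phosphate, pH 7.4, with 3.3 mM MgCl2 and 1.3 mM β-NADPH. Organic solvent was ≤1%, at 37 °C. Time-point samples were quenched with ice-cold acetonitrile containing internal standard, centrifuged, and the supernatants analysed by LC-MS/MS. Results are intrinsic clearance.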
(In general: Microsomes from liver hold many membrane-bound enzymes, among them those of drug oxidation.)

Data set [2] has as its system HBV DNA in HBV-expressed HepG2.2.15 cells. The data set can be described thus: In vitro anti-HBV activity in HepG2.2.15 cell line. The format is cell-based. The following applies: Hepatitis B virus; for activity at 1 µM: HepG2.2.15, 144 h, read-out: % HBV DNA remaining. A digest of the protocol: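 HepG2.2.15 cells were seeded at 5 × 10^5 per well in high-glucose DMEM with 10% heat-inactivated FBS, 300 mg L−1 G418, 1% non-essential amino acids and antibiotic–antimycotic, then held overnight at 37 °C, 5% CO2. Compound or 0.5% DMSO was given for 3 days, then renewed for 3 more days. Intracellular HBV DNA was measured by qPCR as % remaining versus vehicle; EC50 came from a 4-parameter nonlinear fit.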

Data set [3] deals with all tested CYPs: CYP1A2, CYP2A6, CYP2B6, CYP2C8, CYP2C9, CYP2C19, CYP2D6, CYP2E1, CYP3A4/5. Briefly: CYP450 inhibition in human liver microsomes, all tested CYPs. The format is in vitro ADME. The conditions noted are these: pooled human liver microsomes, pH 7.4. A digest of the protocol:
(§1)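 Test compound at 10 μM with pooled human liver microsomes (0.2 mg mL−1) and a cocktail of 10 CYP probe substrates. Buffer was 100 mM potassium phosphate, pH 7.4, with 3.3 mM MgCl2, at 37 °C. β-NADPH (1.3 mM) started the reaction. After 10 min, ice-cold 3% formic acid in 5% acetonitrile stopped it. Centrifuged samples went to LC-MS/MS; each metabolite's formation is given as % inhibition versus control.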

Data set [4] is described as follows: Site of oxidative metabolism. It counts as in vitro ADME. The conditions noted are these: ESI file S2.
A further data set addresses CYP2C19 (Homo sapiens, UniProt P33261). Briefly: CYP450 inhibition in human liver microsomes. It counts as in vitro ADME. The conditions noted are these: pooled human liver microsomes, pH 7.4, probe (S)-mephenytoin (50 μM). The procedure, abridged:
as §1

A further data set concerns the target T1, CYP2B6 (Homo sapiens, UniProt P20813).
T1 sequence (P20813 1-491): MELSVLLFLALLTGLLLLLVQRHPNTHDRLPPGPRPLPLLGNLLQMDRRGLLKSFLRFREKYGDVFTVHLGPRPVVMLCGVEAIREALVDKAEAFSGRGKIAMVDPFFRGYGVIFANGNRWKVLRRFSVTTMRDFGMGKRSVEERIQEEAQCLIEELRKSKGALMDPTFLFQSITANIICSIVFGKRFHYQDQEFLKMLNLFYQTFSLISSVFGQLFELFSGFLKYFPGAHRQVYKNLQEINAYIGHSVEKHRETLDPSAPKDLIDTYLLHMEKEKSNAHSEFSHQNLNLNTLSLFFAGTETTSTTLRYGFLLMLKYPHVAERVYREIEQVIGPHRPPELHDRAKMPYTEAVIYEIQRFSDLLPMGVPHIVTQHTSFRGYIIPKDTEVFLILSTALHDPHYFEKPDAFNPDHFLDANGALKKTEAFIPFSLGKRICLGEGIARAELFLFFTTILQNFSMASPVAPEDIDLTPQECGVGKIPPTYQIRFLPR
The data set can be described thus: CYP450 inhibition in human liver microsomes. It counts as in vitro ADME. The following applies: pooled human liver microsomes, pH 7.4, probe bupropion (12 μM). A digest of the protocol:
as §1

In a further data set the target is CYP2D6 (Homo sapiens, UniProt P10635). The data set can be described thus: CYP450 inhibition in human liver microsomes. It counts as in vitro ADME. The following applies: pooled human liver microsomes, pH 7.4, probe dextromethorphan (2.5 μM). A digest of the protocol: as §1
The target of another data set is CYP2C9 (Homo sapiens, UniProt P11712). The data set can be described thus: CYP450 inhibition in human liver microsomes. It counts as in vitro ADME. The conditions noted are these: pooled human liver microsomes, pH 7.4, probe tolbutamide (100 μM). The procedure, abridged: as §1
Data set [5] is described as follows: Pharmacokinetic studies in rats. It counts as in vivo. The following applies: male, Sprague-Dawley, rat, plasma; for clearance: iv, 0.5 mg/kg; for bioavailability: po, 2 mg/kg. A digest of the protocol:
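Male Sprague-Dawley rats got a single IV bolus (0.5 mg kg−1, in 10% DMSO in 20% hydroxypropyl methyl β-cyclodextrin) or oral gavage (2 mg kg−1, in 40% polyethylene glycol in water). Plasma was taken pre-dose and up to 24 h and assayed by LC-MS/MS. CL and F came from non-compartmental analysis.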

The next data set has as its system HBV. The conditions noted are these: cited from earlier work.
[6] abbreviates: HepG2.2.15, read-out: HBV DNA inhibition EC50.

CYP2C9, sequence (P11712 whole entry): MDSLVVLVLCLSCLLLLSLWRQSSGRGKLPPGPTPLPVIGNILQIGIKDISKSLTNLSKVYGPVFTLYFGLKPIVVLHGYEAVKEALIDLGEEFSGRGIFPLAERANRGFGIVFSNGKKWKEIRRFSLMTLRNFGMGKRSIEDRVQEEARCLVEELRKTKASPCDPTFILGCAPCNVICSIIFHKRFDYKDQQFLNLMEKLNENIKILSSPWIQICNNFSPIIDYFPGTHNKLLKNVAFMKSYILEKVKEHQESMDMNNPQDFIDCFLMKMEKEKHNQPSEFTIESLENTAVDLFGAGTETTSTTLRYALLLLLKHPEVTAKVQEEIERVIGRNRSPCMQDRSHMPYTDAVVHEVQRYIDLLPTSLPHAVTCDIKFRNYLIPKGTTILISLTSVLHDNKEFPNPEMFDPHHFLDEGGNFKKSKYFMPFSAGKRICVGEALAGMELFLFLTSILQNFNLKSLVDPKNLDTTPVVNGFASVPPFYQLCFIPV
CYP2D6, sequence (P10635 whole entry): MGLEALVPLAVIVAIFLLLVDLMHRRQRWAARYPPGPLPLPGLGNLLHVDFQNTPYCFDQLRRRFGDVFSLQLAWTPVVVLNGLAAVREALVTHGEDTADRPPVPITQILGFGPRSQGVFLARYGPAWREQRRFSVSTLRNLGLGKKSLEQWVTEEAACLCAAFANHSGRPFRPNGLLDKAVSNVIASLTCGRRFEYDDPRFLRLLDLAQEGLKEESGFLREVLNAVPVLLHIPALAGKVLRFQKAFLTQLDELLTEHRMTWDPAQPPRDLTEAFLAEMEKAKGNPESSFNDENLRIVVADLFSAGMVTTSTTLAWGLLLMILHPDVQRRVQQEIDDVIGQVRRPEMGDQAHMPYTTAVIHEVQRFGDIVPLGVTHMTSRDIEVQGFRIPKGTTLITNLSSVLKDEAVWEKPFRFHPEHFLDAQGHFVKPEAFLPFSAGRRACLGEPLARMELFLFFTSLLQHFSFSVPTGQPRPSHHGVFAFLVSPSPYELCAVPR
CYP2C19, sequence (P33261 whole entry): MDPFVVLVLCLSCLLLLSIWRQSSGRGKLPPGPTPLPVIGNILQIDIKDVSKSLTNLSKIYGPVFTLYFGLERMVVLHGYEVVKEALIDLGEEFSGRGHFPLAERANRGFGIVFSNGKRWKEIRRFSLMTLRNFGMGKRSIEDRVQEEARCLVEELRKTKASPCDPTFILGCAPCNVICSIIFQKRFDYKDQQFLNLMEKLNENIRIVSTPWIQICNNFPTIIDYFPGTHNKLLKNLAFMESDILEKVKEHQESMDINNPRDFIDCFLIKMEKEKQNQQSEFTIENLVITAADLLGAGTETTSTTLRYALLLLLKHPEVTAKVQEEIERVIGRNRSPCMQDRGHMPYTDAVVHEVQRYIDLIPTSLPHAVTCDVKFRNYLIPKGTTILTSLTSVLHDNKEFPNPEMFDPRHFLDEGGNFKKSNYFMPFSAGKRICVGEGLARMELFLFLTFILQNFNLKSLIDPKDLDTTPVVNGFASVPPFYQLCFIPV

The term inhibition denotes the drop in the measured response relative to a control, in per cent. A lower inhibition goes with little suppression. In [1] (Table 3), `Cc1ccc(C(=O)N2CC[C@H](C(=O)Nc3cc(F)c(F)c(F)c3)C2)[nH]1` [CU01, (S)-1-(5-Methyl-1H-pyrrole-2-carbonyl)-N-(3,4,5-trifluorophenyl)pyrrolidine-3-carboxamide] yielded a CLint of 14.4 μL per min per mg protein. Moreover, the activity at 1 µM in data set [2] came to 59%. Also, the inhibition at 10 min, 10 µM in data set [3] is under 20%.
Consider `O=C(Nc1cc(F)c(F)c(F)c1)[C@H]1CCN(C(=O)c2ccc(C3CC3)[nH]2)C1` [CU02, (S)-1-(5-cyclopropyl-1H-pyrrole-2-carbonyl)-N-(3,4,5-trifluorophenyl)pyrrolidine-3-carboxamide], for which the “Site of oxidative metabolic reactions” value in data set [4] is recorded as “oxidative metabolic reactions primarily occurred on the R group”. Also, the inhibition at 10 min, 10 µM against CYP2C19 is 53%; against CYP2B6 it was 50%. In data set [1] (Table 3), this compound returned a CLint of 14.5 μL per min per mg protein. For the same compound, the activity at 1 µM in data set [2] was determined as 48%.
As a reminder, the EC50 is the concentration at which the effect is half-maximal. With `O=C(Nc1cc(F)c(F)c(F)c1)[C@H]1CCN(C(=O)c2cc3ccccc3[nH]2)C1` [CU03, (S)-1-(1H-Indole-2-carbonyl)-N-(3,4,5-trifluorophenyl)pyrrolidine-3-carboxamide], the “Site of oxidative metabolic reactions” value in data set [4] is “oxidative metabolic reactions primarily occurred on the R group”. For the same compound, the inhibition at 10 min, 10 µM at CYP2C19 came to 63%; at CYP2D6 it was 51%; against CYP2C9, 62%. In data set [1] (Table 3), this compound gave a CLint of 9.2 μL per min per mg protein. This compound also registered an EC50 in data set [2] (HepG2.2.15) of 447 nM. For the same compound, the activity at 1 µM in [2] was determined as 44%.
In data set [1] (Table 3), `O=C(Nc1cc(F)c(F)c(F)c1)[C@H]1CCN(C(=O)c2ccc(-c3cccnc3)[nH]2)C1` [CU05, (S)-1-(5-(Pyridin-3-yl)-1H-pyrrole-2-carbonyl)-N-(3,4,5-trifluorophenyl)pyrrolidine-3-carboxamide] showed a CLint of 2.9 μL per min per mg protein. Further, the activity at 1 µM in data set [2] was 47%. Moreover, the figures for the inhibition at 10 min, 10 µM against CYP2B6 and at CYP2C9 were 65% and 87%, respectively.
For `O=C(Nc1cc(F)c(F)c(F)c1)[C@H]1CCN(C(=O)c2ccc(-c3ccncc3)[nH]2)C1` [CU06, (S)-1-(5-(Pyridin-4-yl)-1H-pyrrole-2-carbonyl)-N-(3,4,5-trifluorophenyl)pyrrolidine-3-carboxamide], in data set [1] (Table 3), the CLint is recorded as 4.6 μL per min per mg protein. Besides, the activity at 1 µM in [2] was determined as 28%. The values for the inhibition at 10 min, 10 µM against CYP2D6, against CYP2B6 and at CYP2C9 were 89%, 81% and 67%, respectively.
In the case of `O=C(Nc1cc(F)c(F)c(F)c1)[C@H]1CCN(C(=O)c2ccc(-c3ccccn3)[nH]2)C1` [CU07, (S)-1-(5-(Pyridin-2-yl)-1H-pyrrole-2-carbonyl)-N-(3,4,5-trifluorophenyl)pyrrolidine-3-carboxamide], in [1] (Table 3), the CLint is listed as 6.2 μL per min per mg protein. The activity at 1 µM in data set [2] is 77%. In data set [3], this compound showed an inhibition at 10 min, 10 µM of under 20%.
In the case of `O=C(Nc1cc(F)c(F)c(F)c1)[C@H]1CCN(C(=O)c2ccc(-c3cncnc3)[nH]2)C1` [CU08, (S)-1-(5-(Pyrimidin-5-yl)-1H-pyrrole-2-carbonyl)-N-(3,4,5-trifluorophenyl)pyrrolidine-3-carboxamide], the CLint in [1] (Table 3) is recorded as 0.5 μL per min per mg protein. Besides, the activity at 1 µM in data set [2] came out at 43%. Further, the inhibition at 10 min, 10 µM is 61% on CYP2B6 and 53% against CYP2C9.
`Cc1ncnc(C)c1-c1ccc(C(=O)N2CC[C@H](C(=O)Nc3ccc(F)c(Cl)c3)C2)[nH]1` [CU12, (S)–N-(3-Chloro-4-fluorophenyl)-1-(5-(4,6-dimethylpyrimidin-5-yl)-1H-pyrrole-2-carbonyl)pyrrolidine-3-carboxamide] came in with a CLint in data set [1] (Table 4) of 3.6 μL per min per mg protein. Further, in [2] (setting [6]), the half-maximal effective concentration (EC50) worked out at 18.2 ± 2 nM.
In the case of `Cc1ncnc(C)c1-c1ccc(C(=O)N2CC[C@H](C(=O)Nc3cc(F)c(F)c(F)c3)[C@@H]2C)[nH]1` [CU13, (2S,3S)-1-(5-(4,6-Dimethylpyrimidin-5-yl)-1H-pyrrole-2-carbonyl)-2-methyl-N-(3,4,5-trifluorophenyl)pyrrolidine-3-carboxamide], the CLint in [1] (Table 4) was 2.1 μL per min per mg protein. The EC50 in data set [2] (setting [6]) turned out to be 17.8 ± 3 nM.
The clearance is the rate of elimination divided by the concentration. What is called bioavailability is the share of a dose that reaches the circulation, judged against a reference dose that is usually intravenous. Higher therefore signals much systemic uptake. For `Cc1ncnc(C)c1-c1ccc(C(=O)N2CC[C@H](C(=O)Nc3ccc(F)c(Cl)c3)[C@@H]2C)[nH]1` [CU14, (2S,3S)–N-(3-Chloro-4-fluorophenyl)-1-(5-(4,6-dimethylpyrimidin-5-yl)-1H-pyrrole-2-carbonyl)-2-methylpyrrolidine-3-carboxamide], in [1] (Table 4), the CLint is 2.9 μL per min per mg protein. The EC50 in [2] (setting [6]) worked out at 13.2 ± 2 nM. Further, in [5], the clearance is 12.3 mL/min/kg and the bioavailability was 66%.
The compound `Cc1cc(NC(=O)[C@H]2CCN(C(=O)c3ccc(-c4c(C)ncnc4C)[nH]3)[C@H]2C)ccc1F` [CU15, (2S,3S)-1-(5-(4,6-Dimethylpyrimidin-5-yl)-1H-pyrrole-2-carbonyl)-N-(4-fluoro-3-methylphenyl)-2-methylpyrrolidine-3-carboxamide] returned a CLint in [1] (Table 4) of 4.9 μL per min per mg protein. Besides, the EC50 in data set [2] (HepG2.2.15) is under 10 nM. For the same compound, the concentration giving a half-maximal response (EC50) in data set [2] (setting [6]) turned out to be 8.6 ± 2 nM. In data set [5], this compound showed a clearance of 20 mL/min/kg and a bioavailability of 44%.
Turning to `Cc1cc(NC(=O)[C@H]2CCN(C(=O)c3ccc(-c4c(C)n[nH]c4C)[nH]3)[C@H]2C)ccc1F` [CU16, (2S,3S)-1-(5-(3,5-Dimethyl-1H-pyrazol-4-yl)-1H-pyrrole-2-carbonyl)-N-(4-fluoro-3-methylphenyl)-2-methylpyrrolidine-3-carboxamide], the CLint in [1] (Table 4) is 11.7 μL per min per mg protein. In addition, the EC50 in data set [2] (setting [6]) worked out at 14.9 ± 3 nM.
For `C[C@H](NS(=O)(=O)c1cc(C(=O)Nc2ccc(F)c(C#N)c2)n(C)c1)C(F)(F)F` [JNJ-6379], in the data set with HBV, the “pEC 50” value was 7.22 (ref. [15]).
